Rows were chosen to be rich in hits. Some 2.6% of all compounds tested hit in one or more screens of this group.
SENP8 block-1: inhibitors of human SENP8 protease. recombinant SENP8, Nedd8 substrate fluorescence. inhibition, % at 20 µM. actives 0.64% (n = 360,000). Q96LD8; in the data active means inhibition mostly above about 40%, no sharp cut-off; inactive means mostly below about 27%
SENP1 FRET inh: blocks the human SENP1 SUMO protease catalytic domain; Q9P0U3; recombinant SENP1 catalytic domain, CyPet-SUMO1-YPet FRET cleavage; inhibition, % at 10 µM; actives 0.21% (n = 360,000); AID 624204;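 active means inhibition at least 30% at 10 µM, raw YFP signal under a set limit, fluorescence ratio 0.5 to 1.5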
Target sequence (Q9P0U3 419-644 limits assumed): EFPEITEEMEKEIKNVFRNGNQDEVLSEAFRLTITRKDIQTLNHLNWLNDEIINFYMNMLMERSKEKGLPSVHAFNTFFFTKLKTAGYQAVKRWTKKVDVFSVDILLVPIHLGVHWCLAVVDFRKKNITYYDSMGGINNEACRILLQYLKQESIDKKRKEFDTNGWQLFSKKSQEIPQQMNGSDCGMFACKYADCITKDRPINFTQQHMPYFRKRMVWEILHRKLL
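Test system: hSENP1 catalytic domain, recombinant; Amount: 20 pM final SENP1 enzyme; Medium: Tris pH 8 buffer plus EDTA, NaCl, BME, BSA, NP40, catalase; Schedule: 50 min enzyme reaction, room temperature, light-protected; Technique: FRET fluorescence in CFP and YFP emission channels; Controls: no-enzyme wells low, DMSO-plus-enzyme wells high control.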
Platelet DG rel: platelet dense granule release activity; human platelet-rich plasma, SFLLRN dense granule ATP release, luminescence; inhibition, %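 (compounds screened at 7.5 µM in platelet-rich plasma)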; actives 0.22% (n = 300,000); AID 1663;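 active means mean replicate score, as percent of positive control, at or above 50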
SENP8 block-2: inhibitors of human SENP8 protease. Q96LD8. purified SENP8, Z-RLRGG-aminoluciferin cleavage, luminescence. inhibition, % at 10 µM. actives 1.2% (n = 330,000); in the data active means inhibition above about 50%
SENP6 block: blocks the human protease SENP6; Recombinant SENP6 catalytic domain, aminoluciferin luminescence; inhibition, % at 10 µM; actives 1.8% (n = 330,000);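 active means inhibition above about 50% at the single tested dose, limit read from the data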
SENP7 block: SENP7 protease inhibition; AID 434973; inhibition, % at 5 µM; actives 1.5% (n = 330,000); recombinant SENP7, Z-RLRGG-aminoluciferin luminescence, 40 min;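 active means inhibition above about 50% at the single test dose, limit read from the data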
Target sequence (Q9BQF6 706-1050 limits assumed): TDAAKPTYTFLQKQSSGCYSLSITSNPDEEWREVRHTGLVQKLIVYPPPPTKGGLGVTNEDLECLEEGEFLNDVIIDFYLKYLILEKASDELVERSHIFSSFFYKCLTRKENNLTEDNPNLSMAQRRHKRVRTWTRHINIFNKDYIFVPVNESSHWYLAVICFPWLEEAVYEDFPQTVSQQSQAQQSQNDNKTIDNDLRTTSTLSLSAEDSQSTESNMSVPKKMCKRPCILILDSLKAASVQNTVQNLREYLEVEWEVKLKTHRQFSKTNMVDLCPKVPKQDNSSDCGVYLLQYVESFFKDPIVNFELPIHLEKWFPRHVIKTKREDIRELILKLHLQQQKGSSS
SENP8 conf: confirmation of human SENP8 protease inhibitors. inhibition, % at 25 µM. shares compounds with SENP8 block-1. purified SENP8, Nedd8-AMC/pro-Nedd8 cleavage fluorescence, 30 min. actives 15% (n = 1,400). AID 624319; in the data active means inhibition mostly above about 39%, no sharp cut-off; inactive means mostly below about 34%
A number is an active result; n = inactive; x = no result given; ! = not active in a repeat.

SMILES | SENP8 block-1 | SENP1 FRET inh | Platelet DG rel | SENP8 block-2 | SENP6 block | SENP7 block | SENP8 conf
O=[N+]([O-])c1cc([N+](=O)[O-])c(Oc2cc(F)ccc2F)cc1NN1CCCCC1 | 55 | n | n | n | n | n | n
COc1cccc(CNC(C)(C)CO)c1OCc1ccc(Cl)cc1 | n | n | n | n | n | n | x
CC(C)CCNC(=O)c1cn(CC(C)C)c(=O)c2c1c1ccccc1n2C | n | n | n | n | n | n | x
CC(C)[C@H](NC(=O)N1c2ccccc2NC(=O)[C@@H]1C(C)C)C(=O)N[C@H](Cc1ccccc1)C(=O)O | 40.0 | n | n | n | n | n | n
Cc1ccccc1C(=O)Nc1ccc(-c2nnc(SC(C)C(=O)O)n2C)cc1 (centres undefined) | 41 | n | n | n | n | n | n
CCOC(=O)c1ccc(NC(=O)c2cnccn2)cc1 | n | n | n | n | n | n | x
CC(=O)Nc1c(O)c2cccc3c2n(c1=O)CCC3 | n | n | n | n | n | n | x
CN1CCC2(CC1)N=C(c1ccc(F)cc1)C(=S)N2C(=O)c1ccccc1 | 55 | n | n | n | n | n | 39
COc1cccc2c1C(=N)c1c(O)c3c(c(O)c1C2=O)CC(O)(C(C)=O)CC3OC1CC(N)C(O)C(C)O1 (centres undefined) | n | n | x | x | x | x | x
Cc1ccc(C)c(Oc2cc(NN3CCCCC3)c([N+](=O)[O-])cc2[N+](=O)[O-])c1 | 42 | n | n | n | n | n | n
COC(=O)c1ccc(NC(=O)Nc2ccc(OC)cc2)cc1 | n | n | n | n | n | n | x
CC1(C)SC(=S)N(/N=C/c2ccccc2)C1N(O)C(=O)Nc1ccc([N+](=O)[O-])cc1 (centres undefined) | 44.3 | n | n | n | n | n | n
CC1CCCCC1NC(=O)COC(=O)COc1ccccc1Cl (centres undefined) | n | n | n | n | n | n | x
O=C(CNc1cccc([N+](=O)[O-])c1)N/N=C/c1ccc([N+](=O)[O-])o1 | 40 | n | n | n | n | n | n
CN(C)C=Nc1nonc1N | 45 | n | n | n | n | n | n
Cc1ccc(-c2cn(-c3ccccc3F)c(=S)[nH]2)cc1 | n | n | n | n | n | n | x
COc1ccccc1NC(=O)CSC(N)=O | 46 | n | n | n | n | n | n
Cc1ccc(-n2[nH]c(C)c(/C=N/Nc3ccc([N+](=O)[O-])cc3[N+](=O)[O-])c2=O)cc1 | 79.6 | n | n | n | n | n | n
CS(=O)(=O)N(CC(=O)NCC1CCCO1)c1ccc(F)c(Cl)c1 (centres undefined) | 51 | n | n | n | n | n | n
COc1ccc(-c2csc(NC(=S)NC(=O)/C=C/c3ccco3)n2)cc1Br | 43 | n | n | n | n | n | n
CCCC(=O)OCCNc1cc(SCc2ccco2)c2nonc2c1[N+](=O)[O-] | 62 | n | n | n | n | n | n
COCCn1c(C)cc(C(=O)COC(=O)c2ccc(Cl)c(S(N)(=O)=O)c2)c1C | n | n | n | n | n | n | x
CCC(=O)c1coc2ccc(O)cc12 | n | n | n | n | n | n | x
Nc1cc(N)cc(-c2nc3ccccc3[nH]2)c1 | n | n | x | n | n | n | x
Cc1c(C(=S)Nc2ccccc2)cnn1-c1ccc([N+](=O)[O-])cc1 | 40.5 | n | n | n | n | n | n
SMILES | SENP8 block-1 | SENP1 FRET inh | Platelet DG rel | SENP8 block-2 | SENP6 block | SENP7 block | SENP8 conf
CCn1cc(/C=C/C(=O)Nc2ccn(Cc3c(F)c(F)cc(F)c3F)n2)cn1 | 29.2 | n | n | n | n | n | 65.6
O=S1(=O)NC2c3ccccc3CC2O1 (centres undefined) | 45.5 | n | n | n | n | n | 57.4
CC(C)(C)Cc1nc(-c2ccccn2)no1 | n | n | n | n | n | n | x
COC(=O)N=Nc1c(O)n(Cc2ccccc2)c2ccccc12 | n | n | n | n | n | n | x
COc1ccc(C(=O)CNc2ccc(C)cc2C)cc1 | 54 | n | n | n | n | n | n
CC(C)c1ccc(/C=C/C2=NNC(=O)CC2)cc1 | n | n | n | n | n | n | x
O=C(O)c1ccc(Nc2nc3ccccc3nc2NS(=O)(=O)c2cccs2)cc1 | n | n | n | n | n | n | x
CC(=O)Nc1ccc(/C=C/c2ccc3cccc([N+](=O)[O-])c3n2)cc1 | n | n | n | n | n | n | x
CSc1ncccc1C(=O)N1CCCC(C(=O)c2cc(F)ccc2F)C1 (centres undefined) | 57 | n | n | n | n | n | n
NC(=O)c1ccc(NC(=O)COC(=O)C2CCN(S(=O)(=O)c3cccs3)CC2)cc1 | n | n | x | n | n | n | x
COc1ccc2cc3[n+](cc2c1OC)CCc1cc2c(cc1-3)OCO2 | 53! | n | n | n | n | n | n
CC1(C)CC2(CCO1)C(Nc1ccccc1)=NC(=S)N2CC(N)=O (centres undefined) | 45.3 | n | n | n | n | n | n
Cc1ccccc1Nc1cccc2nonc12 | 45 | n | n | n | n | n | n
CC(C)[C@@H](C(=O)N[C@@H](C(=O)O)c1ccccc1)N1C(=O)N2CCc3c([nH]c4ccccc34)[C@@]2(C)C1=O | 44 | n | n | n | n | n | n
COc1ccc(Br)c(C(=O)OCC(=O)N2CCC(Cc3ccccc3)CC2)c1 | 42 | n | x | n | n | n | n
CC(=O)c1cn(Cc2ccccc2)c(=O)n(Cc2ccc(F)cc2)c1=O | n | n | n | n | n | n | x
CCN(CC)C(=O)c1ccc2c3c(cccc13)C(=O)N(CCc1ccc(OC)c(OC)c1)C2=O | n | n | n | n | n | n | x
CCNC(=S)NNC(=S)NCc1ccccc1 | n | n | n | n | n | n | x
CC1CCCN(c2ccc(C(=O)Nc3ccc4c(c3)OCO4)cc2[N+](=O)[O-])C1 (centres undefined) | 43.0 | n | n | n | n | n | n
CC(NC(=O)Nc1ccc(O)cc1)(C(F)(F)F)C(F)(F)F | 78 | n | n | n | n | n | n
CCc1ccc(C(=O)NNc2ccccc2F)cc1 | 26 | n | n | n | n | n | n
